Source: ChEMBL document CHEMBL4028805, “Phenylthiazole Antibacterial Agents Targeting Cell Wall Synthesis Exhibit Potent Activity in Vitro and in Vivo against Vancomycin-Resistant Enterococci” (J Med Chem, 2017)
Converted amounts (≈) assume the structure as drawn. The source made the active and inactive calls.

Key:
Escherichia coli [1] = experiment: Antibacterial activity against tolC deficient Escherichia coli assessed as cell lysis at 25 ug/ml after 30 mins in presence of sucrose by FM4-64/DAPI/SYTOX Green staining-based deconvolution microscopic analysis; format: functional
Enterococcus faecalis [2] = experiment: Synergistic antimicrobial activity against Enterococcus faecalis ATCC 49532 after 20 hrs in presence of ciprofloxacin by checkerboard assay; format: functional
Outline: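 Checkerboard in TSB with a starting inoculum of 1×10^5 CFU/mL. Compound and antibiotic diluted from 2× or 4× MIC along perpendicular axes. Incubated 20 h at 37 °C. ΣFIC calculated: ≤0.5 synergy, >0.5 to <2 additive, 2–4 indifference, >4 antagonism.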

Enterococcus faecium = experiment: Potentiation of vancomycin-induced antibacterial activity against Enterococcus faecium HM-968 assessed as fold reduction in vancomycin MIC preincubated for 30 mins followed by vancomycin addition measured after 18 to 21 hrs; format: functional
Outline: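 VRE suspensions at 5×10^5 CFU/mL preincubated with compound at ½ × MIC for 30 min at room temperature. […] Fold reduction calculated as vancomycin MIC alone over MIC in combination.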

Enterococcus faecalis [3] = experiment: Synergistic antimicrobial activity against Enterococcus faecalis ATCC 51299 after 20 hrs in presence of ciprofloxacin by checkerboard assay; format: functional
Outline: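 Checkerboard assay. McFarland 0.5 suspension diluted in TSB to 1 × 10^5 CFU/mL. Compound diluted along one plate axis and antibiotic along the other, each starting at 2× or 4× MIC. Incubated 20 h at 37 °C, MIC read as no visible growth. Synergy defined as ΣFIC ≤0.5, additive >0.5 to <2, indifferent 2–4, antagonistic >4.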

Enterococcus faecalis [4] = experiment: Antibacterial activity against vancomycin-resistant Enterococcus faecalis HM-201 infected in Caenorhabditis elegans AU37 assessed as reduction in bacterial burden at 20 ug/ml after 18 hrs by CFU-based […] analysis relative to control; format: functional; set-up: scale not given: the % may be the effect or the level left
Outline: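 C. elegans AU37 adults infected on an E. faecalis HM-201 lawn for 2 h, washed in M9, 20–25 worms per well. Treated in triplicate with 20 μg/mL, with water as negative control. Worms washed, lysed with silicon carbide by vortexing, diluted serially and plated on TSA with 50 μg/mL gentamicin. CFU counted after 18 h at 37 °C and expressed as % reduction versus untreated worms.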

[5] = Inhibition of Escherichia coli UPPP expressed in Escherichia coli C41(DE3) using FPP as substrate preincubated for 15 mins followed by substrate addition measured after 20 mins by malachite green assay
Outline: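 Purified E. coli UPPP (0.125 μM) preincubated 15 min at room temperature with inhibitor (300 to 0.8 μM) in 50 mM HEPES, 150 mM NaCl, 10 mM MgCl2, 0.02% DDM, pH 7.5. Then 35 μM FPP added, 20 min at 37 °C. Released phosphate measured by malachite green at 620 nm after 30 min. IC50 from dose-response curves. Bacitracin used as control.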

Acinetobacter baumannii = experiment: Antibacterial activity against Acinetobacter baumanii ATCC 19606 after 18 to 22 hrs in presence of 1/4 times MIC colistin by broth microdilution method; format: functional; settings: ATCC 19606 = CIP 70.34 = JCM 6841
Outline: (§1)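 Broth microdilution per CLSI guidelines. Gram-negatives grown in TSB. Each strain tested alone and again with colistin at ¼ × MIC to permeabilize the outer membrane. Plates incubated at 37 °C for 18–22 h. MIC read as the lowest concentration showing no visible growth.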

Escherichia coli [6] = experiment: Antibacterial activity against tolC deficient Escherichia coli assessed as cell shape defects at 25 ug/ml after 30 mins in presence of sucrose by FM4-64/DAPI/SYTOX Green staining-based deconvolution microscopic analysis; format: functional
Escherichia coli [7] = experiment: Antibacterial activity against tolC deficient Escherichia coli assessed as formation of spheroplasts at 25 ug/ml after 2 hrs in presence of sucrose by FM4-64/DAPI/SYTOX green staining-based deconvolution microscopic analysis; format: functional
HRT-18 cell line [8] = experiment: Cytotoxicity against human HRT18 cells assessed as reduction in cell viability up to 20 ug/ml after 2 hrs by MTS assay; format: cell-based; settings: hrt-18, 2 h
Outline: (§2)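 HRT-18 cells maintained in RPMI-1640 with 10% fetal horse serum at 37 °C, 5% CO2. Exposed to 5, 10, 20 or 40 μg/mL for 2 or 24 h, then MTS added and absorbance read at 490 nm. Viability expressed relative to untreated cells, n ≥ 3, one-way ANOVA with Dunnett's test.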

Pseudomonas aeruginosa = experiment: Antibacterial activity against Pseudomonas aeruginosa ATCC 15442 after 18 to 22 hrs in absence of colistin by broth microdilution method; format: functional
Staphylococcus aureus = experiment: Antibacterial against Methicillin-Resistant Staphylococcus aureus after 18 to 20 hrs by broth microdilution method; format: functional
Klebsiella pneumoniae = experiment: Antibacterial activity against Klebsiella pneumoniae BAA-1706 after 18 to 22 hrs in absence of colistin by broth microdilution method; format: functional
[9] = Induction of proton motive force collapse in Escherichia coli inverted membrane vesicle in presence of succinate/O2-driven PMF generation system by ACMA-based fluorescence assay; format: functional, cell membranes
Outline: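 E. coli inverted membrane vesicles (0.1 mg/mL membrane protein) with 2 μM ACMA and 0.5 mM ATP or succinate, in 10 mM HEPES-KOH, 5 mM MgSO4, 100 mM KCl, pH 7.5. Proton gradient followed by ACMA fluorescence (ex 410/em 480 nm). EC50 taken from dose-response curves. CCCP used as reference uncoupler.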

HRT-18 cell line [10] = experiment: Cytotoxicity against human HRT18 cells assessed as reduction in cell viability at 20 ug/ml after 24 hrs by MTS assay; format: cell-based; settings: hrt-18, 24 h; outline: as §2
Enterobacter cloacae = experiment: Antibacterial activity against Enterobacter cloacae BAA-1154 after 18 to 22 hrs in presence of 1/4 times MIC colistin by broth microdilution method; format: functional; outline: as §1
Escherichia coli [11] = experiment: Antibacterial activity against tolC deficient Escherichia coli assessed as formation of spheroplasts at 25 ug/ml after 2 hrs by FM4-64/DAPI/SYTOX green staining-based deconvolution microscopic analysis; format: functional
[12] = molecular target: T1, Farnesyl pyrophosphate synthase (Homo sapiens, UniProt P14324); experiment: Inhibition of human FPPS
T1 sequence (P14324 whole entry): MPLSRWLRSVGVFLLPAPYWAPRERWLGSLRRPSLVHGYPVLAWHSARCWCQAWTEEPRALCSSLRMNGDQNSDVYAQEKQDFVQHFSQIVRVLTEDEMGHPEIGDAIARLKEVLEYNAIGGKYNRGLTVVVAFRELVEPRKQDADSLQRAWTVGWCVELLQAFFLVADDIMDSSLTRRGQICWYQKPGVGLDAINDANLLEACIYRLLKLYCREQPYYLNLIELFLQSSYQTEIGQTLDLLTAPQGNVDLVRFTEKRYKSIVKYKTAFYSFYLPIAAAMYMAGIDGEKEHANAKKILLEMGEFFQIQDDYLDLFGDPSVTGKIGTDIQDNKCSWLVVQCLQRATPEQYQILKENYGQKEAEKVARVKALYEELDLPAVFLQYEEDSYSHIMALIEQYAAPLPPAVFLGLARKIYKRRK

CCCCc1ccc(-c2nc(C)c(/C(C)=N/NC(=N)N)s2)cc1
Activity (Escherichia coli [1]): Active
fractional inhibitory concentration index (FICI) (Enterococcus faecalis [2]): 0.63 - 1
Activity (Enterococcus faecium): inactive
fractional inhibitory concentration index (FICI) (Enterococcus faecalis [3]): 0.5
Activity (Enterococcus faecalis [4]): 89%
IC50 [5]: 6 µM
MIC (Acinetobacter baumannii): 1 µg/mL
Activity (Escherichia coli [6]): Active
Activity (Escherichia coli [7]): Active
Activity (HRT-18 cell line [8]): Non-Toxic
MIC (Pseudomonas aeruginosa): 64 µg/mL (≈ 194 µM)
MIC (Staphylococcus aureus): 1.3 to 5.6 µg/mL (≈ 3.95 to 17 µM)
MIC (Klebsiella pneumoniae): 16 µg/mL (≈ 48.6 µM)
EC50 [9]: 25 µM
Activity (HRT-18 cell line [10]): Non-Toxic
MIC (Enterobacter cloacae): 1 µg/mL
Activity (Escherichia coli [11]): Active
inhibition (INH) [12]: Not Active
